According to ChEMBL document CHEMBL1649306, “Arylimidamide DB766, a potential chemotherapeutic candidate for Chagas' disease treatment” (Antimicrob Agents Chemother, 2010):
Where “and” joins values, the source holds several entries; their conditions need not be identical. Equal entries are not always repeated. Calls of active or inactive are those of the source. The calls are words filed in the database; no cut-off is given here.

Legend:
Trypanosoma cruzi [1] = assay: Antitrypanosomal activity against bloodstream forms of Trypanosoma cruzi Y after 24 hrs by light microscopy in presence of 50% mouse blood; type: functional, organism-based
Outline: (§1)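 Bloodstream trypomastigotes kept at 4°C for 24 h in freshly isolated 50% mouse blood with serial dilutions (up to 32 μM). Motile live parasites counted in a Neubauer chamber by light microscopy; IC50 calculated as concentration reducing parasite number by 50%.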

Trypanosoma cruzi [2] = assay: Antitrypanosomal activity against bloodstream forms of Trypanosoma cruzi Y infected in Swiss mouse cardiomyocytes assessed as parasite mitochondrial swelling at 10 ug/ml after 2 hrs by transmission electron microscopy; type: functional, organism-based
Outline: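 Y-strain bloodstream trypomastigotes treated 2 to 24 h at 37°C. Fixed 60 min at 4°C in 2.5% glutaraldehyde in 0.1 M cacodylate, pH 7.2. Postfixed 1 h at 4°C in 1% OsO4 with 0.8% potassium ferricyanide. Acetone-dehydrated, Epon-embedded, sections stained with uranyl acetate and lead citrate, ultrastructure examined by TEM.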

Trypanosoma cruzi [3] = assay: Antitrypanosomal activity against Trypanosoma cruzi Y bloodstream forms infected in Swiss-Webster mouse assessed as survival of mouse at 50 mg/kg/day, ip p administered 5 days postinfection for 10 consecutive days measured on day 120; type: functional, organism-based
Outline: (§2)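 Male Swiss mice infected i.p. with 10^4 Y strain bloodstream forms. Given 0.2 ml i.p. at 5 and 8 dpi, or daily for 10 days from 5 dpi; reference drug given by gavage. Parasitemia measured by the Pizzi-Brener method, cumulative mortality checked daily to 120 dpi, n ≥ 6 per group.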

Trypanosoma cruzi [4] = assay: Antitrypanosomal activity against Trypanosoma cruzi Y bloodstream forms infected in Swiss-Webster mouse assessed as survival of mouse at 25 mg/kg/day, ip administered 5 days postinfection for 10 consecutive days measured on day 120; type: functional, organism-based; outline: as §2
Trypanosoma cruzi [5] = assay: Selectivity ratio of IC50 for Trypanosoma cruzi Y bloodstream forms to IC50 for Trypanosoma cruzi Y amastigotes; type: functional
Trypanosoma cruzi [6] = assay: Antitrypanosomal activity against Trypanosoma cruzi Columbian bloodstream forms infected in C3H mouse assessed as decrease in parasite load at 50 mg/kg/day, ip administered 21 days postinfection measured on day 45; type: functional, organism-based
Outline: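 C3H/He mice infected i.p. with 10^2 Colombian strain bloodstream forms. Treatment started at parasitemia onset (21 dpi) with daily doses for 10 treatments, 0.1 ml i.p. Parasitemia measured by the Pizzi-Brener method; n ≥ 6 parasitemic mice per group.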

Trypanosoma cruzi [7] = assay: Antitrypanosomal activity against Trypanosoma cruzi Y infected in Swiss-Webster mouse assessed as decrease in parasite load at 100 mg/kg/day, ip administered 5 days post-infection for 10 consecutive days measured on day 120; type: functional; settings: route intraperitoneal; outline: as §2
Trypanosoma cruzi [8] = assay: Antitrypanosomal activity against Trypanosoma cruzi Y bloodstream forms infected in Swiss mouse cardiomyocytes assessed as parasite crista dilation at 10 ug/ml after 24 hrs by transmission electron microscopy; type: functional, organism-based
Trypanosoma cruzi [9] = assay: Antitrypanosomal activity against Trypanosoma cruzi Y bloodstream forms after 2 hrs by light microscopy; type: functional, organism-based
Outline: (§3)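 Bloodstream trypomastigotes from infected Swiss mice at peak parasitemia, 5.0 × 10^6 cells/ml in RPMI 1640 with 5% FBS. Exposed at 37°C to serial dilutions from 0 to 32 μM. Motile live parasites counted by light microscopy in a Neubauer chamber, then IC50 calculated.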

Trypanosoma cruzi [10] = assay: Antitrypanosomal activity against bloodstream forms of Trypanosoma cruzi Y after 24 hrs by light microscopy; type: functional, organism-based; outline: as §3
[11] = Toxicity in […] mouse assessed as mortality at cumulative dose of 100 mg/kg, ip measured after 48 hrs; type: organism-based; parameters: dose 100 mg/kg, route intraperitoneal; settings: in vivo, read-out: Activity
Outline: (§4)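 Uninfected 8–10-week-old female and male Swiss Webster and C3H/He (H-2k) mice injected i.p. on day 1 every 2 h with escalating doses: 5, 15, 30, 50 and 100 mg/kg (cumulative 20, 50, 100, 200 mg/kg). Toxic and subtoxic signs inspected on days 2–3 per OECD guidelines; tolerated dose set at 48 h.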

[12] = Cytotoxicity against Swiss-Webster mouse cardiomyocytes after 72 hrs by MTT assay; type: cell-based, Cardiomyocyte; settings: read-out: LC50
Outline: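 Primary embryonic cardiomyocytes from Swiss mice, uninfected, incubated 24 h or 72 h at 37°C, 5% CO2, with 0 to 96 μM in DMEM. MTT read at 490 nm; LC50 taken as concentration reducing viability by 50%; at least three experiments in duplicate.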

Trypanosoma cruzi [13] = assay: Antitrypanosomal activity against Trypanosoma cruzi Y bloodstream forms infected in Swiss-Webster mouse assessed as decrease in parasite-induced cardiac inflammation in mouse at 100 mg/kg/day, ip administered 5 days postinfection for 10 alternate days measured after 14 days postinfection; type: functional, Heart; parameters: scale not given: the % may be the effect or the level left; settings: route intraperitoneal
Trypanosoma cruzi [14] = assay: Antitrypanosomal activity against Trypanosoma cruzi Y bloodstream forms infected in Swiss-Webster mouse assessed as survival of mouse at 25 mg/kg/day, ip administered 8 days postinfection measured on day 120; type: functional, organism-based; outline: as §2
Trypanosoma cruzi [15] = assay: Antitrypanosomal activity against Trypanosoma cruzi 956 epimastigotes after 24 hrs by light microscopy; type: functional, organism-based; settings: Trypanosoma cruzi, 956, 24 h
Outline: (§5)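 Epimastigotes from 5-day exponential cultures, 5 × 10^6 parasites/ml in LIT medium, incubated at 28°C up to 96 h with DB766 0 to 32 μM or Bz 0 to 250 μM. Counted daily in a Neubauer chamber. IC50 averaged from at least three determinations in duplicate.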

Trypanosoma cruzi [16] = assay: Antitrypanosomal activity against Trypanosoma cruzi Y epimastigotes after 24 hrs by light microscopy; type: functional, organism-based; outline: as §5
Trypanosoma cruzi [17] = assay: Antitrypanosomal activity against Trypanosoma cruzi 875 epimastigotes after 24 hrs by light microscopy; type: functional, organism-based; settings: Trypanosoma cruzi, 875, 24 h; outline: as §5
Trypanosoma cruzi [18] = assay: Antitrypanosomal activity against Trypanosoma cruzi Y amastigotes infected in Swiss-Webster CM cells assessed as parasite DNA to host cell nucleus ratio at 10 ug/ml after 1 hr by fluorescence and transmission electron microscopy analysis; type: functional
Trypanosoma cruzi [19] = assay: Antitrypanosomal activity against Trypanosoma cruzi 855 epimastigotes after 24 hrs by light microscopy; type: functional, organism-based; settings: Trypanosoma cruzi, 855, 24 h; outline: as §5
Trypanosoma cruzi [20] = assay: Antitrypanosomal activity against bloodstream forms of Trypanosoma cruzi Columbian after 24 hrs by light microscopy in presence of 50% mouse blood; type: functional, organism-based; outline: as §1
Mus musculus [21] = assay: Toxicity in […](H-2k) mouse assessed as mortality at cumulative dose of 200 mg/kg, ip measured after 48 hrs; type: organism-based; parameters: dose 200 mg/kg, route intraperitoneal; settings: in vivo; outline: as §4
Trypanosoma cruzi [22] = assay: Antitrypanosomal activity against Trypanosoma cruzi Columbian bloodstream forms infected in C3H mouse assessed as survival of mouse at 100 mg/kg/day, po administered 5 days postinfection for 10 consecutive days measured after 31 days; type: functional
Outline: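 Male C3H/He (H-2k) mice infected i.p. with 5 × 10^3 Colombian-strain bloodstream trypomastigotes; only parasitemia-positive mice grouped (n ≥ 6). DB766 100 mg/kg/day given i.p. (0.1 ml) or by gavage (0.1 ml), daily for 10 treatments. Parasitemia by Pizzi-Brener method; mortality checked daily, expressed as cumulative percentage.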

Mus musculus [23] = assay: Toxicity in […](H-2k) mouse assessed as effect on GPT level at 100 mg/kg/day, […]; type: organism-based; settings: in vivo
Trypanosoma cruzi [24] = assay: Antitrypanosomal activity against Trypanosoma cruzi Y bloodstream forms infected in Swiss-Webster mouse assessed as decrease in parasite load at 25 mg/kg/day, ip administered 5 days postinfection for 10 consecutive days measured after 8 days; type: functional; parameters: scale not given: the % may be the effect or the level left; settings: route intraperitoneal; outline: as §2

For CC(C)Oc1cc(NC(=N)c2ccccn2)ccc1-c1ccc(-c2ccc(NC(=N)c3ccccn3)cc2OC(C)C)o1, the IC50 (Trypanosoma cruzi [1]) was 710 nM, the Activity (Trypanosoma cruzi [2]) was “Active” and the Activity (Trypanosoma cruzi [3]) was “Active”. For the same compound, the Activity (Trypanosoma cruzi [4]) was “Active”, the Selectivity ratio (Trypanosoma cruzi [5]) was >533 and 714 and the Activity (Trypanosoma cruzi [6]) was “inactive”. The inhibition in vivo at 100 mg/kg/day (Trypanosoma cruzi [7]) was greater than 98%, the Activity (Trypanosoma cruzi [8]) was “Active” and the IC50 (Trypanosoma cruzi [9]) was 1140 nM. The IC50 (Trypanosoma cruzi [10]) was 110 nM, the mortality at 48 h [11] was 80% and the CC50 at 72 h [12] was 16400 nM. The Activity (Trypanosoma cruzi [13]) was 78%, the Activity (Trypanosoma cruzi [14]) was “Active” and the IC50 (Trypanosoma cruzi [15]) was 160 nM. For the same compound, the IC90 (Trypanosoma cruzi [15]) was 320 nM, the IC50 (Trypanosoma cruzi [16]) was 70 nM and the IC90 (Trypanosoma cruzi [16]) was 220 nM. For the same compound, the IC50 (Trypanosoma cruzi [17]) was 60 nM, the IC90 (Trypanosoma cruzi [17]) was 240 nM and the Ratio (Trypanosoma cruzi [18]) was 2.1. For the same compound, the IC50 (Trypanosoma cruzi [19]) was 90 nM, the IC90 (Trypanosoma cruzi [19]) was 330 nM and the IC50 (Trypanosoma cruzi [20]) was 1000 nM. The Activity (Mus musculus [21]) was “Non-toxic”, the Activity (Trypanosoma cruzi [22]) was 100% and the Activity (Mus musculus [23]) was “Non-toxic”. The Activity (Trypanosoma cruzi [24]) was 88%.
